TRPC6 activator: activates the mouse TRPC6 cation channel. Q61143. HEK293-TRPC6 membrane potential dye fluorescence; hits give high values. B-score at 10 µM. actives 0.13% (n = 310,000). AID 2550;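 active means B-score of the integrated fluorescence ratio above library mean plus 3 SD, and starting fluorescence ratio within library mean plus 5 SD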;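 further: higher score means more depolarization so channel activation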
TRPC4 block: TRPC4 (mouse) channel inhibition; Q9QUQ5; HEK293 TRPC4beta/mu-opioid, DAMGO-evoked Fluo4 calcium flux; hits give low values; B-score at 10 µM; actives 0.39% (n = 300,000); AID 2247;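 active means B-score over 3 SD under the library average, no early fluorescence shift, positive overall ratio signal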
Target sequence (Q9QUQ5 whole entry, looked up): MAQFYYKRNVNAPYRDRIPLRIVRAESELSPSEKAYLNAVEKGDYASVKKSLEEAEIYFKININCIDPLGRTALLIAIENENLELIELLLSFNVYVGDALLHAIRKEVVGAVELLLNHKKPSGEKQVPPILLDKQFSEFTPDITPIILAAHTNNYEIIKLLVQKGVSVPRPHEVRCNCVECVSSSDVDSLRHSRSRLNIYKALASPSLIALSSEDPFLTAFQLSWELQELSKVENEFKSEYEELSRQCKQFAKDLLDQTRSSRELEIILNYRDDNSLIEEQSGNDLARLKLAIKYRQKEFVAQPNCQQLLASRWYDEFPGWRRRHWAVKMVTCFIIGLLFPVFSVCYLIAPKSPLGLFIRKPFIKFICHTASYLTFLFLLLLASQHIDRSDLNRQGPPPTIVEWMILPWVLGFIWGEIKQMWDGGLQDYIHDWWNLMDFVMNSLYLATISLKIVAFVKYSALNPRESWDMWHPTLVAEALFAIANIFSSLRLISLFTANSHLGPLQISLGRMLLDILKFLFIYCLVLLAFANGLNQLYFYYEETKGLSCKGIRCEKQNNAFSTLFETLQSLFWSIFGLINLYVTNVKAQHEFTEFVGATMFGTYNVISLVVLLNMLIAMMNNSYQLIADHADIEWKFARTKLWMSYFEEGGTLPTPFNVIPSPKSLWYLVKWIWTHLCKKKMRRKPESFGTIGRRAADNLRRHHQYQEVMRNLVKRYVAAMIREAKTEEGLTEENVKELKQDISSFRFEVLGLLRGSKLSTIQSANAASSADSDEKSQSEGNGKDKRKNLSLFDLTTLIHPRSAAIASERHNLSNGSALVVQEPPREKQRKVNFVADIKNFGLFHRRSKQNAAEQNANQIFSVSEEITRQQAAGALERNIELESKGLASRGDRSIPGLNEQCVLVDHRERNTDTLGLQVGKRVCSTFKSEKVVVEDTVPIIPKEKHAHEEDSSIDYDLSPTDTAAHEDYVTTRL
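Test system – stable TRPC4beta/mu-opioid receptor HEK293 cells · Probe or stimulus – DAMGO, a submaximal dose followed by a maximal one · Dosing – one concentration per compound · Signal – Fluo4 calcium fluorescence by kinetic imaging, 5 s 1 Hz baseline · Evaluation – per-well B score of integrated baseline-normalized Fluo4 ratio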
TRPC6 inhibitor: blocks the mouse TRPC6 cation channel; AID 2553; B-score at 10 µM; actives 1.1% (n = 310,000); HEK293-TRPC6, membrane potential dye, ACh-evoked depolarization; hits give low values;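 active means B-score under library mean minus 3 SD, initial fluorescence not abnormally high, positive integrated signal ratio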;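 further: B-score derived from integrated fluorescence ratio over the kinetic read; more negative B-score means stronger inhibition of depolarization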
TRPC4 PAM: TRPC4 (mouse) allosteric potentiation; HEK293 TRPC4beta/mu-opioid, DAMGO EC20, Fluo-4 Ca2+ flux; hits give high values; B-score at 10 µM; actives 0.42% (n = 310,000); AID 2227;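 active means B-score of calcium response area above 5 SD of library B-scores, with initial fluorescence ratio within 5 SD of library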
TRPC4 act: activators of mouse TRPC4 channel | B-score at 10 µM | AID 2237 | actives 0.49% (n = 310,000) | HEK293 TRPC4beta/mu-opioid, Fluo4 calcium fluorescence; hits give high values;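 active means B-score above 5 SD of library B-scores, and initial fluorescence ratio not above library mean plus 5 SD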;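 further: positive B-score marks a calcium rise read as TRPC4 activation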
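Test system: HEK293 cells stably co-expressing mouse TRPC4beta and mu-opioid receptor | Schedule: Fluo4 dye loading 45 min at room temperature, 110 s recording | Measured by: Kinetic Fluo4 calcium fluorescence, 5 s baseline at 1 Hz | Evaluation: B score of integrated ratio | Controls: Buffer (low) and maximal DAMGO (high)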
TRPC4 sel inh 2: second check of whether TRPC6 inhibitors also affect mouse TRPC4; shares compounds with TRPC6 inhibitor; HEK293 TRPC4/MOR, membrane potential dye fluorescence; channel activated by saturating DAMGO dose; inhibition, % at 10 µM; actives 42% (n = 920); AID 2776;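 active means compounds whose fluorescence signal differed from control wells by over 3 SD, either direction, in both duplicate plates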
TRPC4 spec: tests whether TRPC6 inhibitors also affect mouse TRPC4. activity change, negative = inhibition, % at 10 µM. actives 61% (n = 920). HEK293 TRPC4/mu-opioid, membrane potential fluorescence. shares compounds with TRPC6 inhibitor. AID 2777;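 active means rise or fall in signal beyond 3 SD of buffer-only wells in both replicate plates, either sign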;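 further: integrated kinetic ratio of fluorescence range over baseline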
HEK293 MPD ctr 2-1: parental HEK293 nonspecific activity of TRPC6 inhibitors, second screen; shares compounds with TRPC6 inhibitor; parental HEK293 membrane potential dye fluorescence; maximal acetylcholine challenge after compound addition; signal change vs control, % at 10 µM; actives 31% (n = 920); AID 2779;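 active means membrane potential signal moving either way by over 3 SD of the maximum-effect control, in both duplicate plates, meaning non-specific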
HEK293 MPD ctr-1: counter-screen for TRPC6 inhibitors: effect in parental HEK293 cells; shares compounds with TRPC6 inhibitor; actives 60% (n = 920); membrane potential signal change, % at 10 µM; parental HEK293 membrane potential dye fluorescence;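 active means membrane potential signal shifting up or down by more than 3 SD of buffer-only wells, on both duplicate plates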
HEK293 MPD ctr-2: counter-screen for TRPC6 modulators: effect in parental HEK293 cells. shares compounds with TRPC6 inhibitor. membrane potential dye fluorescence. membrane potential signal change, % at 10 µM. actives 51% (n = 2,400);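 active means membrane potential signal moves up or down beyond 5 SD from buffer-only wells, on both duplicate plates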
HEK293 MPD ctr 2-2: parental HEK293 nonspecific activity of TRPC6 modulators, second screen. inhibition, % at 10 µM. shares compounds with TRPC6 inhibitor. AID 488926. actives 14% (n = 2,400). membrane potential dye fluorescence; after compound, maximal acetylcholine stimulation;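 active means membrane potential signal drops by more than 5 SD from the mean control signal, in both duplicate plates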
TRPC4/MOR mod: tests whether TRPC6 modulators also affect mouse TRPC4; shares compounds with TRPC6 inhibitor; HEK293 TRPC4/mu-opioid, membrane potential fluorescence; percent change from control (negative = decrease, positive = increase), % at 10 µM; actives 69% (n = 2,400);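 active means membrane potential signal moved up or down beyond 5 SD of buffer control wells, in both duplicate plates, actives on both sides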
TRPC4/MOR inh 2: mouse TRPC4 off-target activity of TRPC6 modulators, second screen | shares compounds with TRPC6 inhibitor | HEK293 TRPC4/mu-opioid, membrane potential dye fluorescence; stimulated with maximal-effect DAMGO | inhibition, % at 10 µM | actives 55% (n = 2,400) | AID 488928;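 active means drop in membrane potential signal beyond 5 SD of the control wells in both duplicate plates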;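 further: TRPC4 counter screen for TRPC6 hits run under conditions tuned for TRPC6 not TRPC4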
TRPC6 inh conf: confirmation of mouse TRPC6 inhibitors; shares compounds with TRPC6 inhibitor; HEK293-TRPC6, membrane potential dye, ACh-evoked depolarization; inhibition, % at 10 µM; actives 43% (n = 3,300); AID 488960;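 active means fluorescence ratio falls more than 5 SD below the full-stimulation control mean, in both duplicate runs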;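 further: integrated fluorescence ratio of peak minus minimum over baseline after agonist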
TRPC6 act conf: confirmation of mouse TRPC6 activators; actives 11% (n = 2,800); AID 488961; activation, % at 10 µM; shares compounds with TRPC6 inhibitor; HEK293-TRPC6 membrane potential dye fluorescence, FDSS;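 active means ratio signal rise beyond 5 SD above unstimulated control wells' mean, seen in both duplicate runs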
Each line names hits and unclear results; the compound was inactive in the other large screens (follow-up assays come after a bar, where shown). Rows were chosen to be rich in hits. Some 2.3% of all compounds tested hit in one or more screens of this group.

CC(=O)O[C@]1(c2ccccc2)CCN(C)[C@H]2CCCC[C@@H]21	none
C/C(=N\N1CCCCC1c1cccnc1)c1c(O)n(C2CCCCC2)c(=S)[nH]c1=O (stereo not drawn)	none
CC(C)OC(=O)Nc1ccc(N=C(N)N[N+](=O)[O-])cc1	none
C[N+]1(C)[C@@H]2CC[C@H]1CC(OC(=O)C(c1ccccc1)c1ccccc1)C2 (stereo partly drawn)	TRPC6 inhibitor -5.32 | HEK293 MPD ctr-2 inactive | HEK293 MPD ctr 2-2 91.0% | TRPC4/MOR mod inactive | TRPC4/MOR inh 2 inactive | TRPC6 inh conf 96.0% | TRPC6 act conf inactive
Cc1nc2c(C(=O)N3CCC4(CC3)OCCO4)cnn2c(C)c1Cc1cccc(Cl)c1	TRPC6 inhibitor -5.2 | HEK293 MPD ctr-2 inactive | HEK293 MPD ctr 2-2 inactive | TRPC4/MOR mod inactive | TRPC4/MOR inh 2 inactive | TRPC6 inh conf 45%
CC(Cc1ccccc1Sc1ccc(O)cc1)N(C)C (stereo not drawn)	TRPC6 inhibitor -6.6 | TRPC4 sel inh 2 41% | TRPC4 spec 43% | HEK293 MPD ctr 2-1 inactive | HEK293 MPD ctr-1 4.2% | TRPC6 inh conf inactive | TRPC6 act conf inactive
CN(C)CCSC1c2ccccc2CSc2ccccc21 (stereo not drawn)	TRPC6 inhibitor -6.22 | HEK293 MPD ctr-2 inactive | HEK293 MPD ctr 2-2 78.0% | TRPC4/MOR mod 11.0% | TRPC4/MOR inh 2 49.5% | TRPC6 inh conf 74.0%
O=C1N(c2cccc(Cl)c2)C(c2cccnc2)N2CCCN12 (stereo not drawn)	none
CN1CCN(c2cccc3c2C(=O)c2ccccc2C3=O)CC1	TRPC6 inhibitor -18, TRPC4 PAM 17 | HEK293 MPD ctr-2 -288% | HEK293 MPD ctr 2-2 82% | TRPC4/MOR mod -53% | TRPC4/MOR inh 2 72% | TRPC6 inh conf 80% | TRPC6 act conf inactive
CC(=O)O[C@]1(C)C(=O)OC/C2=C/CN(C)CCC(OC(=O)[C@@](O)(C(C)O)C[C@H]1C)C2=O (stereo partly drawn)	none
Cn1c(O)c(Cc2cccc(Cl)c2Cl)c(=O)n(C)c1=O	none
Cc1ccc(Cc2c(C)nc3nc(SCC(=O)N4CCC5(CC4)OCCO5)nn3c2C)cc1	TRPC6 activator 13, TRPC6 inhibitor -11 | HEK293 MPD ctr-2 184% | HEK293 MPD ctr 2-2 inactive | TRPC4/MOR mod 32% | TRPC4/MOR inh 2 38% | TRPC6 inh conf 46% | TRPC6 act conf 152%
C#CC[N+]1(C)[C@@H]2CC[C@H]1CC(OC(=O)C(CO)c1ccccc1)C2 (stereo partly drawn)	TRPC6 inhibitor -10.6 | TRPC4 sel inh 2 inactive | TRPC4 spec inactive | HEK293 MPD ctr 2-1 -21.0% | HEK293 MPD ctr-1 inactive | TRPC6 inh conf 94.1% | TRPC6 act conf inactive
O=C(c1cccc(C(F)(F)F)c1)C1CCCN(Cc2ncc[nH]2)C1 (stereo not drawn)	none
CCCCc1ccc2[nH]cc(CCN)c2c1	TRPC6 inhibitor -5.2 | HEK293 MPD ctr-2 inactive | HEK293 MPD ctr 2-2 inactive | TRPC4/MOR mod inactive | TRPC4/MOR inh 2 47% | TRPC6 inh conf 50% | TRPC6 act conf inactive
COc1ccc(-c2cc(-c3ccccc3)[n+](C)c(-c3ccccc3)c2)cc1	TRPC6 inhibitor -5.57 | HEK293 MPD ctr-2 inactive | HEK293 MPD ctr 2-2 inactive | TRPC4/MOR mod inactive | TRPC4/MOR inh 2 inactive | TRPC6 inh conf inactive | TRPC6 act conf inactive
CN1CC=C(/C=C/c2ccc(-c3ccccc3)cc2)CC1	none
CN1CCN(c2ncc(C=O)s2)CC1	none
Cc1ccc(C[n+]2c(-c3ccc(C)cc3)cc(-c3ccc(C)cc3)cc2-c2ccc(C)cc2)cc1	TRPC6 inhibitor -7, TRPC4 act 160 | TRPC4 sel inh 2 56% | TRPC4 spec -16% | HEK293 MPD ctr 2-1 inactive | HEK293 MPD ctr-1 -196% | TRPC6 inh conf 81% | TRPC6 act conf inactive
CCOc1ccccc1CN1CCCC(C(=O)c2cc(F)ccc2F)C1 (stereo not drawn)	none
COc1ccc(CC(=O)Nc2ccc(C#N)c(Cl)c2)cc1S(=O)(=O)N1CCOCC1	none
Cn1c(O)c(C=NC2CCCCCC2)c(=O)[nH]c1=S	none
N[C@@H](Cc1c[nH]c2ccccc12)c1nnc(SCc2ccc(Cl)cc2)o1	none
CC(Cc1ccccc1Sc1ccccc1)N(C)C (stereo not drawn)	none
O=C(CCCN1CCC2(CC1)C(=O)NCN2c1ccccc1)c1ccc(F)cc1	TRPC4 act 158
O=[N+]([O-])c1ccc(NCCO)c2ncccc12	none
O=S(=O)(NC1CCCCC1)OCC(Cl)(Cl)Cl	none
Cc1c(CCN)ccc2c1[nH]c1ccccc12	TRPC4 PAM 19

Screens: PubChem BioAssay, Johns Hopkins Ion Channel Center
